{
  "source": "paper PMC9958447",
  "about": "(Heliyon, 2023)",
  "key": {"[1]": {"tested_on": "PTZ-induced larvae of zebrafish", "assay": "Behavioural assessment in PTZ-induced epilepsy zebrafish larvae", "format": "in vivo, zebrafish (Danio rerio)"}, "[2]": {"tested_on": "zebrafish larvae", "conditions": "cited from earlier work"}, "[3]": {"conditions": "cited from earlier work"}, "[4]": {"tested_on": "zc4h2 KO zebrafish larvae", "assay": "Heartbeat / cardiotoxicity in zc4h2 KO zebrafish larvae", "format": "in vivo, zebrafish (Danio rerio)", "conditions": "for cardiotoxicity: zebrafish larvae, judged from heartbeat"}, "[5]": {"tested_on": "wild-type (WT) zebrafish embryos", "assay": "Toxicity profiling of embryo zebrafish", "format": "in vivo, zebrafish (Danio rerio)", "method_in_brief": "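Wild-type embryos were exposed from 5 hpf to the test compound at 0, 4.29, 8.58, 12.86, 17.15 and 21.44 μM, serially diluted from a 1 mM DMSO stock. Triplicates had 10 embryos each (n = 30). Mortality was scored daily, with LC50 at 72 hpf. Spontaneous coils were counted for 1 min at 24 hpf after 5 min habituation. Percent hatched was scored at 72 hpf. Data are mean ± SEM, analysed by one-way ANOVA with Tukey.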"}, "[6]": {"conditions": "2.5 mM PTZ alone vs control, 5 dpf larvae"}, "[7]": {"conditions": "2.5 mM PTZ, 5 dpf larvae, 8.58 μM compound 8 or 100 μM VPA, 1 h"}, "[8]": {"conditions": "2.5 mM PTZ, 5 dpf larvae, 8.58 μM compound 8 or 100 μM VPA, 1 h, vs PTZ group"}},
  "note": "Entries after “also recorded” stand apart in the source; their conditions may differ.",
  "data": [
    {"smiles": "C1CCc2nnnn2CC1", "note": "[PTZ, pentylenetetrazol]", "values": [
      {"measurement": "distance and speed of zebrafish", "setting": "[1]; [6]", "result": "significantly increased"},
      {"measurement": "total number of freezes", "setting": "[1]; [6]", "result": "significantly increased"}
    ]},
    {"smiles": "CCCC(CCC)C(=O)O", "note": "[VPA, sodium valproate]", "values": [
      {"measurement": "distance spent in the inner area (thigmotaxis)", "setting": "[1]; [7]", "result": "significantly increased"},
      {"measurement": "total duration of freezing", "setting": "[1]; [7]", "result": "without significant changes"},
      {"measurement": "average velocity (average speed travelled)", "setting": "[1]; [8]", "result": "significant decrease"},
      {"measurement": "distance travelled (total and average)", "setting": "[1]; [8]", "result": "significant decrease"},
      {"measurement": "number of freezing count", "setting": "[1]; [8]", "result": "significantly reduced"},
      {"measurement": "total velocity (total speed travelled)", "setting": "[1]; [8]", "result": "significant decrease"}
    ]},
    {"smiles": "CN1C(=O)CN=C(c2ccccc2)c2cc(Cl)ccc21", "note": "[diazepam]", "values": [
      {"measurement": "percentage of distance spent in the inner area", "setting": "[2]", "result": "significantly increased"}
    ]},
    {"smiles": "O=c1onc(-c2cccs2)n1Cc1ccc(F)cc1Cl", "note": "[GM90432, 4-(2-chloro-4-fluorobenzyl)-3-(2-thienyl)-1,2,4-oxadiazol-5(4H)-one]", "values": [
      {"measurement": "blood-brain barrier passage", "setting": "[3]", "result": "effectively cross the blood-brain barrier"}
    ]},
    {"smiles": "O=C(/C=C/c1cc(F)cc(F)c1)c1ccc[nH]1", "note": "[Compound 8, (E)-3-(3,5-difluorophenyl)-1-(1H-pyrrol-2-yl)prop-2-en-1-one]", "values": [
      {"measurement": "heartbeat (heartbeats/min)", "setting": "[4]; 5 dpf larvae, 2 h incubation, vs control groups", "result": "no significant difference"},
      {"measurement": "cardiotoxicity", "setting": "[4]", "result": "no cardiotoxic effects"},
      {"measurement": "cardiotoxicity", "setting": "[4]; listed as compound 8", "result": "no cardiotoxic effect; also recorded: no potential cardiotoxicity"},
      {"measurement": "mortality at the beginning of the observation period", "setting": "[5]; 21.44 μM, 24 hpf", "result": "lethal"},
      {"measurement": "spontaneous tail coiling (STC)", "setting": "[5]; >12.86 μM, 24 hpf", "result": "no tail movement"},
      {"measurement": "optimal safe concentration", "setting": "[5]; chosen from all toxicological parameters", "result": 8.58, "unit": "µM"},
      {"measurement": "cumulative mortality rate", "setting": "[5]; exposure of 12.86 μM or more, 24–72 hpf", "result": "> 80", "unit": "%"},
      {"measurement": "mortality compared to the control group", "setting": "[5]; exposure up to 8.58 μM", "result": "no significant difference"},
      {"measurement": "spontaneous tail coiling (STC) compared to control", "setting": "[5]; from 8.58 μM, 24 hpf", "result": "significant decrease"},
      {"measurement": "hatching rate", "setting": "[5]; from 12.86 μM, 72 hpf", "result": "decreased significantly"},
      {"measurement": "distance spent in the inner area (thigmotaxis)", "setting": "[1]; [7]", "result": "significantly increased"},
      {"measurement": "total duration of freezing", "setting": "[1]; [7]", "result": "increased"},
      {"measurement": "average velocity (average speed travelled)", "setting": "[1]; [8]", "result": "significant decrease"},
      {"measurement": "number of freezing count", "setting": "[1]; [8]", "result": "significant reduction"},
      {"measurement": "total velocity (total speed travelled)", "setting": "[1]; [8]", "result": "significant decrease"},
      {"measurement": "convulsive behaviour", "setting": "[1]; PTZ-induced larvae", "result": "effective in reducing"}
    ]}
  ]
}
